According to ChEMBL document CHEMBL1671794, “Synthesis and SAR studies on azetidine-containing dipeptides as HCMV inhibitors” (Bioorg Med Chem, 2011):
The source made the active and inactive calls. No cut-off for these calls is given here.

Experiments:
Human betaherpesvirus 5 = assay: Antiviral activity against human cytomegalovirus infected in HELF assessed as decrease in plaque formation after 7 days by microscopy; format: functional, organism-based; conditions: Human betaherpesvirus 5, HELF, 168 h
Method in brief: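 Confluent HEL fibroblasts were infected with HCMV Davis strain at 100 PFU per well. After 2 h, residual virus was removed and compound-containing medium was added in duplicate. Cells were incubated for 7 days at 37 °C, then ethanol-fixed and Giemsa-stained, and cytopathogenicity was scored microscopically.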

[1] = Cytotoxicity against HELF cells assessed as after 3 days by Coulter counting analysis; format: cell-based; conditions: human; for MCC at 72 h / CC50 at 72 h: HELF cells; for CC50: helf, 72 h
Method in brief: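 HEL cells were seeded at 5 × 10^3 cells/well and allowed to grow for 24 h before compound dilutions were added. After 3 days at 37 °C, cells were counted with a Coulter Counter.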

Human alphaherpesvirus 3 [2] = assay: Antiviral activity against Thymidine kinase-deficient Varicella-zoster virus 07-1 infected in HELF assessed as virus-induced cytopathogenicity after 5 days by microscopy; format: functional, organism-based; conditions: Human alphaherpesvirus 3, 07-1, HELF, 120 h
Human alphaherpesvirus 3 [3] = assay: Antiviral activity against Thymidine kinase-positive Varicella-zoster virus Oka infected in HELF assessed as virus-induced cytopathogenicity after 5 days by microscopy; format: functional; conditions: Human alphaherpesvirus 3, strain Oka vaccine, 120 h
Sindbis virus = assay: Antiviral activity against Sindbis virus infected in african green monkey Vero cells assessed as virus-induced cytopathogenicity at 20 to 100 uM after 4 days by microscopy; format: functional, organism-based
Method in brief: (§1)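 Confluent cell monolayers were inoculated with 100 CCID50 of virus. After 1 h of adsorption, residual virus was removed and cultures were incubated with fivefold serial compound dilutions. Cytopathicity was scored microscopically once it was complete in the untreated infected controls.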

Influenza A virus [4] = assay: Antiviral activity against Influenza A virus infected in MDCK assessed as virus-induced cytopathogenicity at 20 to 100 uM after 4 days by microscopy; format: functional, organism-based
Method in brief: (§2)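 Near-confluent MDCK (influenza) or confluent HEL monolayers were inoculated with 100 CCID50 of virus. After 1-h adsorption, residual virus was removed, and cells were incubated with fivefold serial dilutions of compound. Cytopathicity was scored microscopically once untreated infected controls reached complete CPE. Minimal cytotoxic concentration was read as microscopically visible alteration of cell morphology.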

[5] = tested on: Mammalian orthoreovirus 1; assay: Antiviral activity against reovirus-1 infected in african green monkey Vero cells assessed as virus-induced cytopathogenicity at 20 to 100 uM after 4 days by microscopy; format: functional, organism-based; method in brief: as §1
Influenza A virus [6] = assay: Antiviral activity against Influenza A virus H3N2 infected in MDCK assessed as virus-induced cytopathogenicity at 20 to 100 uM after 4 days by microscopy; format: functional, organism-based; method in brief: as §2
[7] = tested on: Vesicular stomatitis virus; assay: Antiviral activity against Vesicular stomatitis virus infected in HELF assessed as virus-induced cytopathogenicity at 20 to 100 uM after 4 days by microscopy; format: functional, organism-based; method in brief: as §2
Human alphaherpesvirus 2 = assay: Antiviral activity against Human herpesvirus 2 strain G infected in HELF assessed as virus-induced cytopathogenicity at 20 to 100 uM after 4 days by microscopy; format: functional, organism-based; method in brief: as §1
Feline coronavirus = assay: Antiviral activity against Feline coronavirus infected in CrFK assessed as virus-induced cytopathogenicity at 20 to 100 uM after 4 days by microscopy; format: functional, organism-based; method in brief: as §1
Human respirovirus 3 = assay: Antiviral activity against parainfluenza-3 infected in african green monkey Vero cells assessed as virus-induced cytopathogenicity at 20 to 100 uM after 4 days by microscopy; format: functional, organism-based; method in brief: as §1
Influenza A virus [8] = assay: Antiviral activity against Influenza A virus H1N1 infected in MDCK assessed as virus-induced cytopathogenicity at 20 to 100 uM after 4 days by microscopy; format: functional, organism-based; method in brief: as §2
Human alphaherpesvirus 1 = assay: Antiviral activity against Human herpesvirus 1 strain KOS infected in HELF assessed as virus-induced cytopathogenicity at 20 to 100 uM after 4 days by microscopy; format: functional, organism-based; method in brief: as §1
Coxsackievirus B4 = assay: Antiviral activity against coxsackievirus B4 infected in african green monkey Vero cells assessed as virus-induced cytopathogenicity at 20 to 100 uM after 4 days by microscopy; format: functional, organism-based; method in brief: as §1

Structure (SMILES)	EC50 (Human betaherpesvirus 5) [µM]	MCC at 72 h [1] [µM]	CC50 [1] [µM]	further results
NC(=O)[C@H](CCC(=O)O)NC(=O)C1(Cc2ccccc2)CCN1C(=O)OCc1ccccc1 (mixture of isomers)	> 100	> 100	> 100	
NC(=O)[C@H](Cc1ccccc1)NC(=O)[C@@]1(Cc2ccccc2)CCN1C(=O)OCc1ccccc1	> 20	100	37	
C[C@H](NC(=O)[C@]1(Cc2ccccc2)CCN1C(=O)OCc1ccc([N+](=O)[O-])cc1)C(N)=O	> 20	100		IC50 (Human alphaherpesvirus 3 [2]): 67 µM; CC50 at 72 h [1]: > 100 µM; IC50 (Human alphaherpesvirus 3 [3]): > 100 µM
C[C@H](NC(=O)[C@@]1(Cc2ccccc2)CCN1C(=O)OCc1ccccc1)C(=O)NC(C)(C)C (mixture of isomers)	49	> 100	> 100	IC50 (Human alphaherpesvirus 3 [2]): 60 µM; IC50 (Human alphaherpesvirus 3 [3]): 63 µM
C[C@H](NC(=O)[C@]1(Cc2ccccc2)CCN1C(=O)Oc1cccc2ccccc12)C(N)=O	45	> 100	> 100	IC50 (Human alphaherpesvirus 3 [2]): 47.7 µM; IC50 (Human alphaherpesvirus 3 [3]): 47.7 µM
Nc1nc2c(ncn2COCCO)c(=O)[nH]1 [ACYCLOVIR]		> 1780	> 1780	
C[C@H](NC(=O)[C@]1(Cc2ccccc2)CCN1C(=O)OCc1ccccc1)C(N)=O	32	> 50	50	
C[C@H](NC(=O)[C@]1(Cc2ccccc2)CCN1C(=O)OCc1ccccc1)C(=O)NC1CCCCC1	> 100	> 100	> 100	
C[C@H](NC(=O)[C@]1(Cc2ccccc2)CCN1C(=O)OCc1ccccc1)C(=O)NCc1ccccc1	> 20	100		
Nc1nc(O)c2ncn(COC(CO)CO)c2n1 [GANCICLOVIR]	7	≥ 1580	580	
C[C@H](NC(=O)[C@]1(Cc2ccccc2)CCN1C(=O)OCC1c2ccccc2-c2ccccc21)C(N)=O	> 4	20	14	Activity (Sindbis virus): inactive; Activity (Influenza A virus [4]): inactive; Activity [5]: inactive; Activity (Influenza A virus [6]): inactive; Activity [7]: inactive; Activity (Human alphaherpesvirus 2): inactive; Activity (Feline coronavirus): inactive; Activity (Human respirovirus 3): inactive; Activity (Influenza A virus [8]): inactive; Activity (Human alphaherpesvirus 1): inactive; Activity (Coxsackievirus B4): inactive
C[C@@H](NC(=O)[C@]1(Cc2ccccc2)CCN1C(=O)OCc1ccccc1)C(N)=O	63	> 100	36	
C[C@H](NC(=O)[C@]1(Cc2ccccc2)CCN1C(=O)OCc1ccccc1)C(=O)NC(C)(C)C	45	> 100		IC50 (Human alphaherpesvirus 3 [2]): 62.5 µM
C[C@H](NC(=O)[C@@]1(Cc2ccccc2)CCN1C(=O)OCc1ccccc1)C(=O)NC1CCCCC1	> 20	100	46	
C[C@H](NC(=O)[C@@]1(Cc2ccccc2)CCN1C(=O)OCc1ccccc1)C(=O)NCc1ccccc1 (racemic)	> 4	≥ 20	42	
C[C@H](NC(=O)[C@]1(Cc2ccccc2)CCN1C(=O)CCc1ccccc1)C(N)=O	> 100	100		CC50 at 72 h [1]: > 100 µM
C[C@H](NC(=O)[C@]1(Cc2ccccc2)CCN1C(=O)NCc1ccccc1)C(N)=O	> 100	> 100	> 100	

Structure (SMILES)	EC50 (Human betaherpesvirus 5) [µM]	MCC at 72 h [1] [µM]	CC50 [1] [µM]	further results
CC(C)[C@H](NC(=O)[C@@]1(Cc2ccccc2)CCN1C(=O)OCc1ccccc1)C(N)=O	> 100	> 100	85	
CC(C)CNC(=O)[C@H](C)NC(=O)[C@]1(Cc2ccccc2)CCN1C(=O)OCc1ccccc1	63	> 100	> 100	IC50 (Human alphaherpesvirus 3 [2]): 64.8 µM; IC50 (Human alphaherpesvirus 3 [3]): > 100 µM
C[C@H](NC(=O)[C@H](Cc1ccccc1)NC(=O)OCc1ccccc1)C(=O)NC(C)(C)C	> 100	> 100	> 100	
C[C@H](NC(=O)[C@]1(Cc2ccccc2)CCN1C(=O)OCc1ccccc1Cl)C(N)=O	> 20	> 100	> 100	
C[C@H](NC(=O)[C@]1(Cc2ccccc2)CCN1C(=O)Oc1ccccc1)C(N)=O	> 20	> 100	> 100	IC50 (Human alphaherpesvirus 3 [2]): 858 µM; IC50 (Human alphaherpesvirus 3 [3]): 69 µM
CC(C)C[C@H](NC(=O)[C@]1(Cc2ccccc2)CCN1C(=O)OCc1ccccc1)C(N)=O	> 20	100	50	
CC(C)[C@H](NC(=O)[C@]1(Cc2ccccc2)CCN1C(=O)OCc1ccccc1)C(N)=O		> 100	100	
C[C@@H](NC(=O)[C@@]1(Cc2ccccc2)CCN1C(=O)OCc1ccccc1)C(N)=O	> 100	> 100	> 100	
CC(C)CNC(=O)[C@H](C)NC(=O)[C@@]1(Cc2ccccc2)CCN1C(=O)OCc1ccccc1	> 100	> 100		
C[C@H](NC(=O)[C@]1(Cc2ccccc2)CCN1S(=O)(=O)c1ccc2ccccc2c1)C(N)=O	> 100	> 100	> 100	IC50 (Human alphaherpesvirus 3 [2]): 76.5 µM; IC50 (Human alphaherpesvirus 3 [3]): > 100 µM
C[C@H](NC(=O)[C@]1(Cc2ccccc2)CCN1C(=O)N[C@@H](C)c1ccccc1)C(N)=O	> 100	> 100	> 100	
CC(C)C[C@H](NC(=O)[C@@]1(Cc2ccccc2)CCN1C(=O)OCc1ccccc1)C(N)=O	45	> 100	66	
C[C@H](NC(=O)[C@]1(Cc2ccccc2)CCN1C(=O)OCc1ccccc1)C(=O)N(C)C	> 100	> 100	> 100	
C[C@H](NC(=O)[C@@]1(Cc2ccccc2)CCN1C(=O)OCc1ccccc1)C(=O)N(C)C	> 100	> 100		
NC(=O)[C@H](Cc1ccccc1)NC(=O)[C@]1(Cc2ccccc2)CCN1C(=O)OCc1ccccc1	> 20	100	33	
NCCCC[C@H](NC(=O)C1(Cc2ccccc2)CCN1C(=O)OCc1ccccc1)C(N)=O (mixture of isomers)	> 100	> 100	> 100	
C[C@H](NC(=O)[C@H](Cc1ccccc1)NC(=O)OCc1ccccc1)C(N)=O	> 100	> 100	> 100	
